This is a sample that favours compounds with a hit; in the whole collection about 3.7% have one here.
Kir21 block – inhibitors of mouse Kir2.1 inward-rectifier potassium channel. HEK293-Kir2.1, FluxOR thallium flux fluorescence; hits give low values. B-score at 10 µM. hit rate 0.85% among 310,000. AID 1672, 2009;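 active = fluorescence ratio B-score at or below minus 3 SD of library scores, with starting-brightness B-score within 2 SD, cut at about -4.2 in these data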;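 also: channel flux triggered by added potassium and thallium sulfate stimulus; B-score of peak minus minimum fluorescence over baseline after thallium stimulus; more negative B-score means stronger Kir2.1 block with less thallium influx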
Target sequence (P35561 whole entry, looked up): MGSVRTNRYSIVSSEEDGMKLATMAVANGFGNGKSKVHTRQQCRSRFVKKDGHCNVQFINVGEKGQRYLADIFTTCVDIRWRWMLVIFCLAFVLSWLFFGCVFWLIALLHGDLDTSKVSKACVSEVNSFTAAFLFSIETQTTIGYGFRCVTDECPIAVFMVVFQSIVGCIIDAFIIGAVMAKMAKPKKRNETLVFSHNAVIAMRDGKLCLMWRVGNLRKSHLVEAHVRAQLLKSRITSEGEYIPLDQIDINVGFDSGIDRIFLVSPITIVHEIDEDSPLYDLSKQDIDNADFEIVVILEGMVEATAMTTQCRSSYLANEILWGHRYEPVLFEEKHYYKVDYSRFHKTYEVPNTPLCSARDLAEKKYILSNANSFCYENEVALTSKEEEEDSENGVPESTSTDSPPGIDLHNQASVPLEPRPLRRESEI
KCNQ1 act – potentiators or activators of KCNQ1 channel, primary screen, cell-based, thallium flux, high-throughput; Potassium voltage-gated channel subfamily KQT member 1 (Homo sapiens), P51787; CHO-K1 KCNQ1, thallium flux FluxOR fluorescence; hits give high values; B-score at 10 µM; hit rate 0.35% among 310,000; AID 2648, 2010;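 active = fluorescence ratio B-score, a plate-corrected score, at least three library SD, with initial intensity B-score within 5 SD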
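Assay system: stable KCNQ1 CHO-K1 line; medium: assay buffer, equal DMSO in all wells; timing: 90 min dye loading and 20 min compound exposure, both at room temperature; technique: kinetic FluxOR thallium fluorescence, 10-s 1-Hz baseline, 110-s post-stimulus read; read-out basis: B score of baseline-normalized fluorescence ratio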
KCNK9 block – KCNK9 potassium channel inhibitors, primary screen, HEK293 cells, thallium flux; Potassium channel subfamily K member 9 (Homo sapiens), Q9NPC2; FluxOR thallium flux fluorescence; hits give low values; B-score at 10 µM; hit rate 1.2% among 310,000;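 active = ratio B-score over 3 SD below the library mean, with starting fluorescence within 5 SD of its mean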;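 also: negative B-score means less thallium flux so channel inhibition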
hERG protect – hERG rescue from dofetilide block, primary screen, cell-based, CHO-hERG, FluxOR thallium flux, dofetilide IC70 | activation (rescue from dofetilide block), less the hit threshold, % at 10 µM | Voltage-gated inwardly rectifying potassium channel KCNH2 (Homo sapiens), Q12809 | dofetilide IC70 present | hit rate 0.51% among 310,000;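 active = activation above the mean of controls blocked by dofetilide plus 5 SD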;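 also: thallium influx through hERG after potassium depolarization seen as dye fluorescence rise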
KCNK3 block – human KCNK3 channel inhibitors, primary screen, CHO cells, FluxOR thallium flux, B-score | Potassium channel subfamily K member 3 (Homo sapiens), O14649 | FluxOR fluorescence; hits give low values | B-score at 10 µM | hit rate 0.84% among 340,000 | AID 602410, 2012;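 active = B-score under library mean minus 4 SD, starting fluorescence ratio at most library mean plus 5 SD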;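 also: more negative B-score means stronger inhibition of thallium flux through KCNK3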
KCNQ1 inh – inhibitors of human KCNQ1 channel, primary screen, cell-based, thallium flux, high-throughput | CHO-K1 KCNQ1, FluxOR thallium flux fluorescence; hits give high values | B-score at 10 µM | hit rate 1.3% among 310,000;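 active = compounds whose thallium flux B-score, printed positive for inhibition, exceeds three library SD while starting fluorescence stays within three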;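 also: channel opened by potassium depolarization with thallium stimulus after 20 min compound exposure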
KCNK9 inh conf – KCNK9 potassium channel inhibitors, confirmation, HEK293 cells, thallium flux, duplicate. shares compounds with KCNK9 block. FluxOR thallium flux fluorescence. inhibition, % at 10 µM. hit rate 43% among 4,900. AID 492992, 2010;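 active = thallium signal inhibited by more than 5 SD of the compound-free buffer control wells, on both duplicate plates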
Kir21 sel – mouse Kir2.1 channel inhibition, confirmation, selectivity assay for KCNK9 modulator project, cell-based, HEK293, thallium flux; shares compounds with KCNK9 block; Kir2.1 cells, FluxOR thallium flux fluorescence; inhibition, % at 10 µM; hit rate 4% among 4,900; AID 492993, 2010;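 active = thallium signal drop more than 5 SD beyond the mean of the no-compound control wells, seen in both duplicate plates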;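 also: signal is fluorescence rise after thallium addition divided by baseline fluorescence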
KCNK9 uninduced – thallium flux in non-induced HEK293 cells, confirmation, counter-screen for KCNK9 inhibitor project, cell-based, second counter screen, non-induced KCNK9-HEK293; inhibition, % at 10 µM; AID 492997, 2010; shares compounds with KCNK9 block; hit rate 40% among 4,900; FluxOR thallium flux;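 active = thallium signal drop beyond 5 SD of the untreated control mean, on both duplicate plates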
Each line names hits and unclear results; the compound was inactive in the other large screens (follow-up assays come after a bar, where shown).

Cc1ccc(Nc2c([N+](=O)[O-])c(=O)n(C)c3ccccc23)cc1C	none
Cc1ccc2sc(N(CCN(C)C)C(=O)c3ccc4ccccc4c3)nc2c1C	none | KCNK9 inh conf inactive | Kir21 sel inactive | KCNK9 uninduced inactive
Cc1cc(C)cc(OCCn2ccnc2)c1	none
NC(=S)n1[nH]c(-c2ccc([N+](=O)[O-])cc2)c(N=Nc2cccc(Cl)c2)c1=O	KCNQ1 act 8 | KCNK9 inh conf inactive | Kir21 sel inactive | KCNK9 uninduced inactive
CCCCCCc1c(C)c2ccc(OCC(=O)N[C@@H](Cc3ccccc3)C(=O)O)cc2oc1=O	none
Cc1ccc(Cl)cc1N1CCN(Cc2nc3c(c(=O)[nH]c(=O)n3C)n2Cc2ccccc2F)CC1	KCNK9 block -8.8 | KCNK9 inh conf inactive | Kir21 sel inactive | KCNK9 uninduced inactive
COc1ccc2oc(C(=O)OCC(=O)N(C)C3CCCCC3)c(C)c2c1	none
Cc1cc(C)cc(SCc2noc(C(=O)NCC3CC3)c2C(=O)NCC2CC2)c1	none (no result: KCNK3 block) | KCNK9 inh conf inactive | Kir21 sel inactive | KCNK9 uninduced inactive
CCOCCCNC(=O)c1cc2c(s1)-c1ccccc1SC2	none
COc1ccc(C(=O)CCC(=O)N2CCN(c3cc(C)ccc3C)CC2)cc1	none | KCNK9 inh conf inactive | Kir21 sel inactive | KCNK9 uninduced inactive
COc1ccc(-c2c([C@H]3[C@@H]4C=CCC[C@@]4(C)C(=O)N3Cc3ccccc3)ccc3ccccc23)cc1OC	none | KCNK9 inh conf inactive | Kir21 sel inactive | KCNK9 uninduced inactive
Cc1cc(C)c(C(=O)OCC(=O)Nc2cccc(S(=O)(=O)N3CCCCC3)c2)c(C)c1	KCNQ1 inh 6 | KCNK9 inh conf inactive | Kir21 sel inactive | KCNK9 uninduced inactive
Cc1cc2ccccn2c1C(=O)c1ccccc1F	KCNK9 block -11.9 | KCNK9 inh conf inactive | Kir21 sel inactive | KCNK9 uninduced inactive
CCOC(=O)c1c(Cc2cccc(Cl)c2)c[nH]c1C	KCNK9 block -10, KCNQ1 inh 6 | KCNK9 inh conf 68% | Kir21 sel inactive | KCNK9 uninduced 28%
CCOc1ccc(Br)cc1C1=NN(C(C)=O)C(c2ccc([N+](=O)[O-])s2)O1 (stereo not drawn)	KCNK9 block -10.3, KCNK3 block -10.2 | KCNK9 inh conf 63.0% | Kir21 sel inactive | KCNK9 uninduced 39.5%
N#CC(C(=O)c1ccccc1)=C1SCCS1	none
COc1ccc(C(C)=O)cc1CSc1nc2ccccc2c(=O)n1-c1ccccc1	none
CCc1nnc(NC(=O)c2ccc(Cl)c(S(=O)(=O)N3CCc4ccccc43)c2)s1	KCNK9 block -13 | KCNK9 inh conf 68% | Kir21 sel inactive | KCNK9 uninduced 42%
Cc1ccccc1Nc1nc(N)nc(COC(=O)[C@@H](NC(=O)c2c(F)cccc2F)C(C)C)n1	none
CC(=O)c1ccc(OC(=O)CCN2c3ccccc3Sc3ccccc32)cc1	KCNK9 block -11.7 | KCNK9 inh conf 74.5% | Kir21 sel inactive | KCNK9 uninduced 27.5%
CN1CCN(C2Cc3ccc(F)cc3Sc3cc(F)c(Cl)cc32)CC1 (stereo not drawn)	none
Cc1cn(CC(=O)N[C@H](C)c2cccc3ccccc23)c(=O)[nH]c1=O	none (no result: Kir21 block, KCNQ1 act, KCNK9 block, hERG protect, KCNQ1 inh)
Cc1nn2c(N3CCN(c4ccccn4)CC3)cc(C(C)C)nc2c1-c1ccccc1	KCNK9 block -12 | KCNK9 inh conf 63% | Kir21 sel inactive | KCNK9 uninduced 38%
O=C(CSCC(=O)N1CCCCC1)Nc1nc(-c2ccc(Cl)s2)cs1	none | KCNK9 inh conf inactive | Kir21 sel inactive | KCNK9 uninduced inactive
Cc1ccc(S(=O)(=O)N2CCCCC2)cc1C(=O)N(CCc1ccccc1)Cc1ccccc1	KCNK9 block -16 | KCNK9 inh conf 79% | Kir21 sel inactive | KCNK9 uninduced 43%
Cc1ccc2c(CN3CCCCC3)cc(=O)oc2c1C	none | KCNK9 inh conf inactive | Kir21 sel inactive | KCNK9 uninduced inactive
O=C(N/N=C/c1cn(-c2ccccc2)nc1-c1cccs1)c1ccc(Cl)cc1	none
CCN1CCN(Cc2c(O)ccc3c(=O)c(-c4ccccc4OC)coc23)CC1	none
O=C(NCc1ccco1)c1ccc(CNc2c(N3CCCCC3)c(=O)c2=O)cc1	none
CN(CC(=O)Nc1ccccc1F)Cc1cccs1	none
CCc1ccc(CN(C)CC(=O)Nc2ccc(S(=O)(=O)N3CCOCC3)cc2)cc1	none (no result: Kir21 block, KCNQ1 act, KCNK9 block, hERG protect, KCNQ1 inh)
CCC[C@@H](CN[C@@H](CNC)[C@H](C)CC)NCC1CCC(C(C)(C)C)CC1 (stereo partly drawn)	none
COc1ccccc1CNC(=O)C(=O)NCCC1CCCCN1S(=O)(=O)c1ccccc1 (stereo not drawn)	none
Cc1ccc2c(c1)N(CCC(=O)NC1CCCCC1)C(=O)CO2	none | KCNK9 inh conf inactive | Kir21 sel inactive | KCNK9 uninduced inactive
Cc1cc(C)c(C)c(OCc2nc(-c3cccnc3)no2)c1	none
O=C(NC(=S)Nc1ccc(N2CCOCC2)cc1)c1cccs1	none
CCOc1ccc(N(C)Cc2cc(=O)oc3ccc(OCC)cc23)cc1	KCNK9 block -11.4 | KCNK9 inh conf 42.5% | Kir21 sel inactive | KCNK9 uninduced 32.5%
Cc1c(C(=O)CN2CCN(c3ccccc3)CC2)c2ccccc2n1C	none | KCNK9 inh conf inactive | Kir21 sel inactive | KCNK9 uninduced inactive
NC(=O)CC(NC(=O)c1ccc(Br)cc1)c1ccc(N2CCCCCCC2)c([N+](=O)[O-])c1 (stereo not drawn)	KCNK9 block -10 | KCNK9 inh conf 30% | Kir21 sel inactive | KCNK9 uninduced 42%
CC1(C)CC(n2c(NCCO)nc3c(c2=O)C2(CCCC2)Cc2ccccc2-3)CCO1 (stereo not drawn)	none
